The list is not random: actives were taken first. Their share in the collection is about 0.72%.
hIAP act = human IAP activators, primary screen, biochemical, luminescence, uHTS. Intestinal-type alkaline phosphatase (Homo sapiens), P09923. purified human IAP, CDP-Star luminescence, 30 min; active compounds read high; 1 = vehicle-only enzyme, 0 = enzyme-free background. activation factor at 10 µM. hit rate 0.16% among 330,000. AID 2524, 2010;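 active = activation factor of the enzyme at least 2-fold when tested at 20 µM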
Target sequence (P09923 whole entry, looked up): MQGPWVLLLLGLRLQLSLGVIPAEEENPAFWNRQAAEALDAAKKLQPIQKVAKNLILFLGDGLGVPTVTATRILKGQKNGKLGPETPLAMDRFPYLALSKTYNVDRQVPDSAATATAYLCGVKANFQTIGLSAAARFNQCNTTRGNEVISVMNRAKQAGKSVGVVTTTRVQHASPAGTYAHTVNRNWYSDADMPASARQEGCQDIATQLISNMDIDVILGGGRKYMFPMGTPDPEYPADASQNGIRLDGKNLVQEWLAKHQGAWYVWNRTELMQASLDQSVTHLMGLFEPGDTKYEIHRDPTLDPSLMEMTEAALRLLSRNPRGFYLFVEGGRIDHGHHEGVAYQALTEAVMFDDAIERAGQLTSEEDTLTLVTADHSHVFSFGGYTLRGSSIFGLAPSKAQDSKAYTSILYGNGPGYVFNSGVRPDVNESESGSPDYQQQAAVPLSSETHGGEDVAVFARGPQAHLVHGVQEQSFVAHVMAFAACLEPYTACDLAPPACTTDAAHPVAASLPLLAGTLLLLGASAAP
hIAP inh = human IAP inhibitors, primary screen, biochemical, luminescence, uHTS; Intestinal-type alkaline phosphatase (Homo sapiens), P09923; purified IAP, CDP-Star luminescence, 30 min; inhibition, % at 10 µM; hit rate 0.12% among 330,000; AID 2544, 2010;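 active = inhibition reaching a set limit with compound at 10 µM in the primary screen, cut at about 35% in these data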;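 also: plate controls were DMSO wells with enzyme for no effect and no-enzyme buffer wells for full effect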
mIAP act = activators of mouse IAP, primary screen, biochemical, luminescence, uHTS; intestinal alkaline phosphatase [Mus musculus]; hit rate 0.24% among 330,000; AID 2805, 2010; activation factor at 10 µM; muIAP, CDP-Star luminescence, 30 min; active compounds read high; 1 = vehicle-only enzyme signal, 0 = enzyme-free wells;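 active = activation factor of at least 2 at 20 µM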
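also added = chemiluminescent substrate CDP-Star | test system = mouse IAP enzyme | signal = chemiluminescence readout | compound = DMSO-dissolved test compounds | incubation = 30 min at room temperature | benchmarks = DMSO wells, no-enzyme wells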
bIAP inh = bovine intestinal alkaline phosphatase inhibitors, primary screen, selectivity assay for TNAP inhibitor project, biochemical, bovine IAP, CDP-star luminescence; inhibition, % at 20 µM; AID 1019, 2008; 190,000 tested, under 10 active; alkaline phosphatase, intestinal [Bos taurus]; purified bovine IAP, 30 min;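 active = over 50% inhibition of intestinal alkaline phosphatase at 20 µM in the single-dose screen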
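System: Purified bovine intestinal alkaline phosphatase (IAP) enzyme | Input: IAP diluted 1/65,000,000 in the well | Also added: CDP-star chemiluminescent phosphatase substrate, 30 µM final | Dosing: 20 µM single dose | Times: Enzyme reaction for 30 min at room temperature | Detection: Luminescence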
mIAP inh = inhibitors of mouse IAP, primary screen, biochemical, luminescence, uHTS; intestinal alkaline phosphatase [Mus musculus]; purified mouse IAP, CDP-Star luminescence, 30 min; inhibition, % at 10 µM; hit rate 0.2% among 330,000; AID 2806, 2010;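 active = inhibition of at least 40% at 10 µM in the primary screen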;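 also: plate controls were DMSO with enzyme for no effect and no enzyme wells for full effect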
bIAP act = bovine intestinal alkaline phosphatase activators, primary screen, biochemical, bovine IAP, CDP-star luminescence. alkaline phosphatase, intestinal [Bos taurus]. purified bovine IAP, 30 min; active compounds read high; fold of DMSO-control signal, blank-subtracted. activation factor at 20 µM. hit rate 0.17% among 200,000. AID 1016, 2008;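 active = activation factor of 2 or more at 20 µM, a signal rise over negative controls twice the positive control's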
hIAP act conf = human IAP activators, confirmation, biochemical, luminescence, single concentration, uHTS hits; AID 434926, 2010; activation (%Activity, negative = activation), % at 8.3 µM; shares compounds with hIAP act; purified IAP, CDP-Star luminescence, 30 min; active compounds read low; hit rate 10% among 880;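 active = at least twofold enzyme activation in any of six single-dose repeats, which the averaged readout prints as negative percent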
Numbers without * were called inactive; nt = no result given.

SMILES	hIAP act	hIAP inh	mIAP act	bIAP inh	mIAP inh	bIAP act	hIAP act conf
CCCCCN1CC(O)=C(c2nc3ccccc3[nH]2)C1=N	2.11*	-111.4	1.3	-12.6	-30.2	1.1	-45.4
N#C/C(=N\Nc1ccc([N+](=O)[O-])cc1)C(N)=S	0.648	35.2*	0.658	nt	34.2	nt	-9.3
O=C(CNS(=O)(=O)c1ccccc1)NNC(=O)C(Cl)Cl	2.23*	-123.2	0.746	-33.7	25.4	1.3	-6.0
COC(=O)/C=C1\N/C(=N/c2nc(C)c3cc(OC)ccc3n2)NC1=O	2.54*	-154.1	0.994	nt	0.6	nt	-12.5
CC(=O)NC(=S)Nc1ccc(NC(=S)NC(=O)/C=C/c2ccco2)cc1	0.905	9.5	0.85	nt	15.0	nt	nt
CC1=C(CC/C(C)=N/NC(N)=S)C(C)(C)CCC1	0.87	13.0	0.976	-11.7	2.4	1.1	nt
Cc1nnc(NC(=O)CSc2nnc(C)c(=O)n2N)s1	1.16	-15.8	0.99	nt	1.0	nt	nt
COc1cc(Cl)ccc1OCc1cc(C(=O)N2CCCCCCC2)no1	0.611	38.9*	1.07	nt	-7.3	nt	34.5
C[C@@H]1CN([C@H](C)CO)C(=O)Cc2cc(NS(=O)(=O)c3ccc(Cl)cc3)ccc2O[C@H]1CN(C)Cc1ccc(C(F)(F)F)cc1	1.02	-2.0	0.959	nt	4.1	nt	nt
COc1cc(/C=C2\SC(=S)N(N3CCOCC3)C2=O)ccc1O	0.556	44.4*	0.655	nt	34.5	nt	-24.0
Cc1cc(C)cc(CC(Cc2nc3ccccc3[nH]2)c2nc3ccccc3[nH]2)c1 (stereo not given)	2.12*	-111.7	1.38	-422.4	-38.1	5.2*	-322.6*
O=C(Cn1ccnc1)c1ccc(O)c(O)c1	0.594	40.6*	0.9	nt	10.0	nt	-43.6
O=C(NCC1CCCO1)C(=O)N/N=C/c1cc(Cl)ccc1O (stereo not given)	2*	-100.3	1.08	nt	-8.1	nt	-15.5
C=CCn1c(N)cc(=O)nc1SCC(=O)Nc1ccc(C(=O)OCC)cc1	1.02	-2.5	1.04	nt	-4.4	nt	nt
O=C(NCc1ccccn1)C(=O)Nc1nc(-c2ccccc2)cs1	2.17*	-116.5	1.05	nt	-4.9	nt	-60.2
CCn1c(SC(C)C(=O)Nc2ccc3c(c2)OCCO3)nnc1C1CC1 (stereo not given)	0.978	2.2	1.04	nt	-3.7	nt	nt
COc1ccc(CCN2C(=O)c3ccncc3C2=O)cc1OC	2.39*	-139.2	1.09	-5.0	-8.8	1.1	67.1
Cc1nc(-c2ccc(S(=O)(=O)N3CCCN(CCc4ccccc4)CC3)s2)cs1	2.27*	-127.0	0.868	nt	13.2	nt	-3.0
COc1ccc(NC(=O)CN(c2cc(C)cc(C)c2)S(=O)(=O)c2c(C)noc2C)cc1	0.934	6.6	1.66	4.6	-66.1	1	nt
OCC1(CCc2ccccc2)CCCN(CCCc2ccccc2)C1 (stereo not given)	0.88	12.0	0.948	nt	5.2	nt	nt
NS(=O)(=O)c1ccc(N2N=C(c3ccccc3)CC2c2ccccc2Br)cc1 (stereo not given)	nt	nt	1.75	nt	-75.5	nt	nt
Cc1ccc(N2C(=O)CSCC2=O)cc1	1.08	-8.0	0.992	4.7	0.8	1	nt
Cc1cccc(NC(=O)C(CCC(N)=O)NC(=O)OCc2ccccc2)c1 (stereo not given)	1.02	-2.3	1.1	nt	-9.6	nt	nt
COc1ccc(C(=O)N(C)Cc2cnn(Cc3ccccc3)c2)cc1S(=O)(=O)N1CCOCC1	1.03	-3.3	1.01	nt	-0.6	nt	nt
OCC[C@H]1C[C@H](O)[C@@H](O)[C@@]2(CCc3ccccc3O2)O1	1.06	-6.5	0.984	nt	1.6	nt	nt
SMILES	hIAP act	hIAP inh	mIAP act	bIAP inh	mIAP inh	bIAP act	hIAP act conf
C/C=C(\C)C(=O)NCCN1C2=NC[C@@H](Cc3ccccc3)N2C[C@@H]1Cc1ccc(OC)cc1	0.885	11.5	1.08	nt	-8.1	nt	nt
CCc1ccc(N/C(N)=N/c2nc(CSc3ncccn3)cc(=O)[nH]2)cc1	2.03*	-102.8	1	-4.0	-0.1	1	-43.9
O=C(/C=C/c1cc(Br)ccc1O)c1ccco1	0.911	8.9	0.967	nt	3.3	nt	nt
Cc1nc2c3ccccc3nc(NNC(=O)CCC(=O)N3CCN(c4ccccc4)CC3)n2n1	2.28*	-128.1	0.919	nt	8.1	nt	-42.3
Cc1ccc2nc(CCCc3nc4ccc(C)cc4[nH]3)[nH]c2c1	2.71*	-171.1	1.25	nt	-24.5	nt	-59.7
Cc1ccsc1C(=O)OC(C)C(=O)Nc1ccc(Cl)cn1 (stereo not given)	0.935	6.5	0.983	nt	1.7	nt	nt
CCOCCCNC(=O)CCC(=O)NNc1nc2ccccc2c2nc(-c3ccccc3)nn12	2.09*	-109.0	0.834	7.7	16.6	0.9	48.4
COC(=O)c1cc(NC(=O)Cn2nc(C)n3cccc3c2=O)cc(C(=O)OC)c1	0.614	38.6*	1.04	nt	-3.9	nt	-4.3
C[C@@H]1O[C@@H](Oc2c(-c3ccc(O)c(O)c3)oc3cc(O)cc(O)c3c2=O)[C@H](O)[C@H](O)[C@H]1O	0.644	35.6*	0.627	nt	37.3	nt	1.0
Cn1cc(/C=C(\NC(=O)c2ccccc2Cl)C(=O)NCCN2CCOCC2)c2ccccc21	0.62	38.0*	0.931	nt	6.9	nt	14.1
COc1ccc(S(=O)(=O)N2CCCC2c2cccs2)cc1 (stereo not given)	0.811	18.9	0.947	nt	5.3	nt	nt
C=CCn1c(SCC(=O)NC2CC2)nnc1-c1cccc(OC)c1	0.594	40.6*	1.08	nt	-8.3	nt	-17.6
N#C/C(=C\c1ccccc1)C(=O)NC(=O)Oc1ccccc1	0.622	37.8*	1.03	5.1	-3.1	0.9	-5.7
COc1ccc(N2CCN(CCCNC(=O)CN3C(=O)COc4ccccc43)CC2)cc1	1.23	-22.5	1.18	nt	-18.3	nt	nt
Cc1ccccc1CNC(=O)c1ccccc1N	0.641	35.9*	0.995	10.2	0.5	0.9	37.2
O=C(Nc1cccc(-c2cccc(F)c2)c1)C1CCN(Cc2ccco2)CC1	2.29*	-128.9	1.12	nt	-11.8	nt	-8.9
Cc1ccccc1OCCC(=O)Nc1cc(S(=O)(=O)N2CCOCC2)ccc1OC(C)C	0.948	5.2	1	nt	-0.1	nt	nt
COc1ccc(CN(CCNC(=O)CCCCC(=O)NCCN(Cc2ccc(OC)cc2)C(C)C)C(C)C)cc1	0.588	41.2*	1.16	nt	-16.2	nt	17.9
Cc1ccc(OCCNS(=O)(=O)c2ccc(N3CCCC3=O)cc2)cc1	0.638	36.2*	0.976	23.9	2.4	0.8	-69.7

Bioassay records as filed in PubChem.
